Published values pooled from the literature.
Target: LIM domain kinase 2 (LIMK2, Homo sapiens, UniProt P53671)

With `COc1cnc(Nc2cccc(S(N)(=O)=O)c2)nc1N1CCN(c2ccccc2)C(=O)C1` the remaining binding was 100% (binding, competition with immobilised ligand; 1 µM).
For `CC1=C(C#N)C(c2ccc3c(c2)c(NC(=O)c2ccccc2C)nn3C)C(C#N)=C(C)N1`, the remaining binding was 99% (cell-free assay, competition with immobilised ligand; 1 µM).
The remaining binding of `CNC(=O)[C@@H]1CC[C@@H](n2c(-c3ccc4cnccc4c3)nc3ccc(C(=O)NCc4cccc(C(N)=O)c4)cc32)C1` is reported as 100% (binding, competition with immobilised ligand; 1 µM).
`COc1ncc2cc3ccccc3nc2c1C#N` gave a remaining binding of 91% (cell-free assay, competition with immobilised ligand; 5 µM).
`CCC(=O)N[C@H]1CC[C@@H](C(=O)N(C)c2ccc(-c3nc4ccccc4o3)cc2)C1` gave a remaining binding of 100% (cell-free assay, competition with immobilised ligand; 1 µM).
`FC(F)(F)Oc1cccc(-c2cnc3ccc(-c4ccncc4)nn23)c1` has a remaining binding of 69% (cell-free assay, competition with immobilised ligand; 5 µM).
`Cc1cnc(Nc2ccc(C(=O)N3CCC(N4CCCC4)CC3)cc2)nc1-c1cc2ccccc2s1` gave a remaining binding of 30% (binding, competition with immobilised ligand; 1 µM).
The remaining binding of `COc1cc(-c2cn(C3CCc4c(F)cccc4N(CC(F)(F)F)C3=O)nn2)ccc1-n1cnc(C)c1` (stereo not shown) is reported as 100% (cell-free assay, competition with immobilised ligand; 1 µM).
For `C[C@H]1CCN(c2nccc(-c3cnn4ncccc34)n2)C1`, the remaining binding was 75% (binding; 1 µM).
`O=C(c1ccc(Nc2nccc(-c3cc4ccccc4s3)n2)cc1)N1CCC(N2CCCC2)CC1` has a remaining binding of 47% (binding, competition with immobilised ligand; 1 µM).
For `O=C(NCC1CCOCC1)c1n[nH]cc1NC(=O)c1c(F)cccc1F`, the remaining binding was 97% (binding, competition with immobilised ligand; 1 µM).
The remaining binding of `CN(C)c1ncnc(-c2ccc3nc(Nc4cc(CN5CCN(C(=O)CC(F)(F)F)CC5)ccn4)[nH]c3c2)c1Cl` is reported as 100% (cell-free assay, competition with immobilised ligand; 1 µM).
`N[C@@H]1CCN(c2nccc(-c3cnn4ncccc34)n2)C1` gave a remaining binding of 100% (binding; 1 µM).
With `CNCc1ccccc1-c1csc([C@@H](C)Nc2nc(C)nc3cc(OC)c(OC)cc23)c1` the remaining binding was 96% (cell-free assay, competition with immobilised ligand; 1 µM).
For `CN(CCCC(F)(F)F)c1nccc(-c2cnn3ncccc23)n1`, the remaining binding was 95% (binding; 1 µM).
`CCN1CCN(Cc2ccc(C(=O)Nc3ccc(C)c(Oc4ccc5c(c4)CC(=O)N5)c3)cc2C(F)(F)F)CC1` gave a remaining binding of 100% (binding, competition with immobilised ligand; 1 µM).
For `CN(C)c1ncc(F)c(-c2cnn3ncccc23)n1`, the remaining binding was 82% (binding; 1 µM).
For `O=C(NCCCN1CCOCC1)c1ccc(Nc2nccc(-c3cc4ccccc4s3)n2)cc1`, the remaining binding was 59% (binding, competition with immobilised ligand; 1 µM).
For `COc1ccnn2ncc(-c3ccnc(N(C)C)n3)c12`, the remaining binding was 82% (binding; 1 µM).
`CNC(=O)c1ccc(Nc2ncc(C(F)(F)F)c(NCc3nccnc3N(C)S(C)(=O)=O)n2)cc1` has a remaining binding of 87% (cell-free assay, competition with immobilised ligand; 0.1 µM).
`Cc1cnn2ncc(-c3ccnc(N(C)C)n3)c2c1` has a remaining binding of 94% (binding; 1 µM).
With `C=CC(=O)N1CCC(C(=O)NCC(=O)N2CCN(c3nc(-c4cnc(N)nc4C(F)F)nc(N4CCOCC4)n3)CC2)CC1` the remaining binding was 97% (binding, competition with immobilised ligand; 1 µM).
